Only some compounds are listed: those with a hit (about 1.4% of all), similar ones and a draw of the others.
HTR5A ag – HTR5A agonists in luminescence cell assay, primary screen, counter-screen for OPRM1-OPRD1 heterodimer agonist project, full-deck HTS. cell-based. activation, % at 9.3 µM. 5-hydroxytryptamine receptor 5A (Homo sapiens), P47898. 340,000 compounds, 0.61% hits; in the data active means activation mostly above about 9.5%, no sharp cut-off; inactive means mostly below about 7.6%;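 further: 0% = cells with vehicle only and 100% = reference agonist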
DAGLB inhibitor – DAGLB lipase inhibitors, primary screen, biochemical, fluorescence, HTS; inhibition, % at 5.17 µM; Diacylglycerol lipase-beta (Homo sapiens), Q8NCG7; HEK293T DAGLB membrane lysate, EnzChek fluorogenic substrate; AID 504411, 2011; 340,000 compounds, 0.059% hits; in the data active means inhibition above about 34%;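 further: 0% = enzyme with vehicle and 100% = wells lacking enzyme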
Target sequence (Q8NCG7 whole entry, looked up): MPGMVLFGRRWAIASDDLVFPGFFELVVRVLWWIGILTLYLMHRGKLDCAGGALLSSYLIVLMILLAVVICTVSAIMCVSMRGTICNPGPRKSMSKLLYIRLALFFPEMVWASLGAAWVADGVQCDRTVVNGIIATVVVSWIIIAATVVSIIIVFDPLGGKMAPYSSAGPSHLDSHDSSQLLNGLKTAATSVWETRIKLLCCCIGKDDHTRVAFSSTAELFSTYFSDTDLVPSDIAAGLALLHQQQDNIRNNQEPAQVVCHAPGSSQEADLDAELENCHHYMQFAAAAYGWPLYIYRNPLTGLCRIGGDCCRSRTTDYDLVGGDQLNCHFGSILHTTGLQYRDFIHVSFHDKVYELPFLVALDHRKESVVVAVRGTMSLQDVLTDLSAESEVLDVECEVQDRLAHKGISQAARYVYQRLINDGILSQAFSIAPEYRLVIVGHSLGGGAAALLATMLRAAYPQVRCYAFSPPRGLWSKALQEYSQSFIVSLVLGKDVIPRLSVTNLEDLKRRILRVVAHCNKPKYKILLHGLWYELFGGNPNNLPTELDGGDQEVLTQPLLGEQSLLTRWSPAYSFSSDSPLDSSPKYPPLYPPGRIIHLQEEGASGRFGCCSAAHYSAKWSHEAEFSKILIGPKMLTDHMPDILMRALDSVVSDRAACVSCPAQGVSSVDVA
MOR-DOR ag – agonists of OPRM1-OPRD1 heterodimerization, primary screen, cell-based, luminescence; Mu-type opioid receptor (Homo sapiens) + Delta-type opioid receptor (Homo sapiens), …; cells; activation, % at 9.3 µM; 340,000 compounds, 0.3% hits; AID 504326, 2011; in the data active means activation above about 18%;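 further: 0% = vehicle-treated cells and 100% = reference agonist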
Arr AP2 block – inhibitors of beta-arrestin/AP2 binding, primary screen, biochemical, GPCR trafficking, flow cytometry. beta-arrestin 1 C-terminal peptide binding to AP2 beta2-adaptin appendage (human). FITC-arrestin peptide / GST-AP2 beads; AP2 beta2 appendage carries R879A mutation. inhibition, % at 10 µM. 340,000 compounds, 0.31% hits. AID 504490, 2011;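 active means inhibition above a set limit, near 3 SD of compounds lacking own fluorescence, cut at about 54% in these data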;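 further: plate controls were DMSO wells for no effect and 5 µM unlabelled arrestin peptide for full effect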
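Material – GST-tagged AP2 beta2-adaptin appendage (R879A) on 4 µm glutathione beads · Probe or stimulus – fluorescein-tagged arrestin peptide at 50 nM final · Timing – 12 min plus 1 h, RT · Detection – bead flow cytometry, FITC channel · Read-out basis – inhibition as reduced fluorescein signal on beads, percent · Medium – PBS plus Tween 20 (0.05%) and BSA (0.1%)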
HTR5A inv ag – HTR5A inverse agonists in luminescence cell assay, primary screen, counter-screen for OPRM1-OPRD1 heterodimer inverse agonist project, full-deck HTS. inhibition, % at 9.3 µM. 5-hydroxytryptamine receptor 5A (Homo sapiens), P47898. 340,000 compounds, 0.083% hits. HTR5A cell line, inverse agonism; in the data active means inhibition mostly above about 23%, no sharp cut-off; inactive means mostly below about 18%;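 further: 0% = cells with DMSO and 100% = no-cell wells with DMSO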
OPRM1-OPRD1 inv – inverse agonists of MOR-DOR heterodimerization, primary screen, cell-based, luminescence | Mu-type opioid receptor (Homo sapiens) + Delta-type opioid receptor (Homo sapiens), … | cell-based MOR-DOR heterodimer luminescence, inverse agonism | inhibition, % at 9.3 µM | 340,000 compounds, 0.21% hits | AID 504357, 2011; in the data active means inhibition above about 22%, passing the limit was not always enough;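 further: 0% = cells with DMSO and 100% = wells without cells with DMSO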
Arr-AP2 CP1 – inhibitors of arrestin peptide binding to AP2, confirmation, biochemical, cherry pick 1, flow cytometry beads | shares compounds with Arr AP2 block | GST-AP2 beads, FITC arrestin peptide binding; GST-fused beta2-adaptin appendage, R879A mutant | inhibition, % at 10 µM | 1,300 compounds, 2% hits | AID 504908, 2011;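 active means inhibition above a set limit, roughly 3 SD of non-fluorescent compound noise, cut at about 38% in these data; inactive means inhibition at or below that limit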;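 further: loss of bead fluorescence from 50 nM FITC arrestin peptide bound to appendage; 0% = negative control wells and 100% = excess unlabelled arrestin peptide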
GST GSH counter – GST-fluorescein capture on glutathione beads, confirmation, artefact control for arrestin-AP2 inhibitor project, biochemical, cherry pick 1, flow cytometry; shares compounds with Arr AP2 block; GST-fluorescein binding to GSH beads, fluorescence, counter-screen; inhibition, % at 10 µM; 1,300 compounds, 2% hits;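 active means inhibition above 50%, about 3 SD of the inhibition seen with non-fluorescent compounds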;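 further: fluorescein maleimide labelled GST captured on 4 micron glutathione beads; higher means more loss of bead fluorescence from quenching or blocked binding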
Starred values were filed as active, the others as inactive; x = no result shown.

SMILES	HTR5A ag	DAGLB inhibitor	MOR-DOR ag	Arr AP2 block	HTR5A inv ag	OPRM1-OPRD1 inv	Arr-AP2 CP1	GST GSH counter
COC(=O)CNC(=O)C12CC3(C)CC(C)(CC(C)(C3)C1)C2	-1.1	-1.7	-1.3	59.3*	-35.4	7.7	-6.7	-0.8
CCC(C)N(C(=O)COC(=O)c1ccccc1SCC(=O)N1CCCC1)C1CCS(=O)(=O)C1 (stereo unspecified)	-2.9	2.0	-3.8	54.4*	12.5	19.6	7.8	-1.7
COc1cc2c(cc1NC(=O)Nc1ccc(C)cc1)oc1ccccc12	-3.2	21.0	3.8	12.4	-11.1	-20.1	-7.5	9.3
CC1CCCN(S(=O)(=O)c2cccc(C(=O)NCCCN3CCCC3=O)c2)C1 (stereo unspecified)	x	-5.1	x	x	x	x	x	x
Cc1cnc(C(=O)OCC(=O)N2c3ccccc3CC2C)cn1 (stereo unspecified)	-0.9	3.1	-1.5	55.2*	2.3	7.1	-4.7	-0.7
CCOC(=O)C1CCN(C(=O)c2ccc(N3CCOCC3)c([N+](=O)[O-])c2)CC1	-5.2	3.7	0.4	64.3*	19.0	-2.1	-7.3	-2.5
COc1ccc(C2Nc3ccccc3C(=O)N2NS(=O)(=O)c2ccccc2)cc1OC (stereo unspecified)	3.3	3.2	0.5	11.1	-8.6	-2.7	x	x
O=C(Nc1cc(S(=O)(=O)N2CCOCC2)ccc1N1CCOCC1)c1cccc(Cl)c1	x	-1.9	x	x	x	x	x	x
CCCCCOC(=O)CCN1C(=O)/C(=C2\SC(=S)N(CCC(=O)OCCCCC)C2=O)SC1=S	-6.0	-0.9	0.1	56.2*	-15.6	-0.4	0.6	-2.2
COc1cccc(OC)c1C(=O)Nc1cc2c(cc1N1CCOCC1)n(C)c(=O)n2C	0.2	-1.1	-0.6	-2.5	7.9	3.2	-11.6	-1.3
CC(C)NC(=O)N(C)C[C@H]1Oc2cc(C#Cc3ccc(F)cc3)ccc2S(=O)(=O)N([C@H](C)CO)C[C@H]1C	x	-1.4	x	x	x	x	x	x
CN(C(=O)COC(=O)c1cc(-c2ccc(Cl)s2)nc2ccccc12)C1CCS(=O)(=O)C1 (stereo unspecified)	-1.2	-8.2	-1.1	63.7*	-11.0	5.3	13.3	-1.9
COc1ccc(NC(=S)N2CCCC(c3nc4ccc(C)cc4[nH]3)C2)cc1 (stereo unspecified)	-2.0	-1.4	-2.9	56.9*	6.1	14.9	-9.7	-2.9
CSc1ncccc1C(=O)OCC(=O)N(C)Cc1ccc(C)cc1	x	-14.6	x	x	x	x	x	x
COc1ccc2oc(C(=O)Nc3nc(C)cs3)c(C)c2c1	-1.0	-7.5	-0.3	62.8*	3.6	1.7	-2.0	6.8
CCOC(=O)c1c(NC(=O)COC(=O)c2ccc(Cl)nc2)sc(C)c1C	x	-18.2	x	x	x	x	x	x
O=C(CCn1c(=O)[nH]c2ccccc2c1=O)Nc1ccccc1	4.2	0.5	-2.6	-13.9	-1.3	16.1	-14.6	-6.7
O=C1C=C(c2ccccc2)C(c2ccccc2)C1 (stereo unspecified)	1.1	-1.2	-1.5	-16.0	-4.0	7.9	x	x
Cc1ccc(-c2cc(C(F)F)n3ncc(C(=O)N4CCCc5ccccc54)c3n2)cc1	6.9	-2.4	-1.8	-4.0	-24.3	10.0	-2.3	-2.1
C[C@@H]1CN([C@H](C)CO)C(=O)CCCn2cc(nn2)CO[C@H]1CN(C)S(=O)(=O)c1cccc(C#N)c1	x	-0.9	x	x	x	x	x	x
C#CCOCC1CN(C)C(=O)O1 (stereo unspecified)	x	-2.5	x	x	x	x	x	x
CSc1nc(SCc2ccccc2)[nH]c(=O)n1	x	-4.1	x	x	x	x	x	x
O=C(Nc1ccccc1)Oc1ccccc1N1CCOCC1	7.0	0.5	0.8	66.1*	8.1	-3.9	19.5	-1.6
Cc1cc(C)cc(OCC(=O)Nc2ccc3c(c2)C(=O)c2ccccc2C3=O)c1	4.3	-0.6	1.4	97.1*	16.5	-10.0	6.0	6.0
COCCn1c(SCC(=O)Nc2ccc(S(=O)(=O)N(C)C)cc2)nc2ccccc21	3.3	-0.8	-1.1	56.6*	-25.0	6.1	0.5	-11.7
SMILES	HTR5A ag	DAGLB inhibitor	MOR-DOR ag	Arr AP2 block	HTR5A inv ag	OPRM1-OPRD1 inv	Arr-AP2 CP1	GST GSH counter
COc1ccc(S(=O)(=O)N2CCCCCC2)cc1NC(=O)c1ccccc1	1.3	-4.9	-0.6	5.5	-3.4	2.2	x	x
O=C(CCCn1c(=O)[nH]c2ccccc2c1=O)Nc1ccc(F)cc1	-0.2	-0.3	0.0	57.4*	0.5	0.1	-8.8	-10.1
COc1ccccc1C(=O)Nc1c(C(=O)N(CCN(C)C)Cc2ccco2)oc2ccccc12	3.0	-2.9	5.9	3.2	-15.2	-30.4	x	x
Cc1cc(C(=O)Nc2cccc(S(=O)(=O)N3CCCCC3)c2)c2ccccc2n1	-0.1	1.4	-1.2	-5.6	4.2	5.4	-8.5	-2.0
COc1cc2c(cc1NC(=O)Nc1ccc(F)cc1)oc1ccccc12	2.5	-0.2	-1.4	-2.5	-15.6	7.6	-11.4	-7.1
Cn1c(=O)n(C)c2cc(N3CCOCC3)c(NC(=O)c3cccc(Cl)c3)cc21	2.4	0.9	-2.5	-12.4	16.5	13.2	0.6	1.9
CC(C)CN1CCC(=O)N(CCOc2ccccc2)CC1	5.8	-0.8	-1.4	56.9*	0.9	7.7	9.2	-1.5
COc1ccc(CCCNC(=O)C2CCC(=O)N(Cc3ccccc3F)C2)cc1 (stereo unspecified)	-1.4	-0.6	-2.4	-7.1	-0.7	12.2	-13.0	-1.5
Cn1c(=O)n(C)c2cc(N3CCOCC3)c(NC(=O)c3ccc(F)cc3)cc21	0.4	1.4	-1.8	41.4	7.6	9.2	18.8	14.5
C1CCN(c2nc(N3CCCCC3)nc(N3CCNCC3)n2)CC1	0.1	-4.6	2.8	100.9*	1.5	-16.9	0.7	-1.3
Cn1cccc1C(C#N)(CC#N)c1cccc(F)c1C#N (stereo unspecified)	-0.2	-3.4	-2.7	6.0	0.4	12.5	x	x
O=C(Nc1cc(C(F)(F)F)ccc1N1CCOCC1)C1=COCCO1	0.0	-1.9	0.1	54.9*	0.1	-0.6	0.6	-5.5
